According to ChEMBL document CHEMBL3399929 (Bioorg Med Chem, 2015):
pIC50: −log10 of the molar value. Values after ≈ are worked out from the molar mass of the structure shown. Active and inactive are the calls of the source. The calls are words filed in the database; no cut-off is given here.

How the values were obtained:
[1] = Inhibition of Mycobacterium smegmatis TMC 607 ATP synthase incubated for 10 mins prior to NADH addition measured after 1 hr by luminescence assay; design: species or system Mycolicibacterium smegmatis; conditions: for pIC50: read-out: IC50
[2] = test system: Mycobacterium tuberculosis; experiment: Bactericidal activity against non-replicating Mycobacterium tuberculosis H37Rv Wayne model under hypoxic/oxygen depleted conditions assessed as log reduction after 4 days by serial dilution assay; format: functional
Summary of the method: (§1)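 Wayne hypoxia model. A mid-log 7H9 culture was diluted to about 10^5 cfu/mL, and 10 mL was sealed in 20 mL headspace vials. Vials were stirred slowly at 37 °C for 20–22 days, until methylene blue indicator (1.5 µg/mL) decolorized. Drug was then injected through the septum, and vials were incubated 4 more days at 37 °C. Tests were run in duplicate, with CFU counted on 7H10 agar plates.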

[3] = organism: Mus musculus; experiment: Inhibition of Swiss mouse liver ATP synthase at 100 uM after 1 hr
Summary of the method: (§2)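 Liver mitochondria came from an overnight-fasted adult Swiss mouse, isolated by differential centrifugation in sucrose/Tris-MOPS/EGTA buffer pH 7.4 and assayed the same day. Mitochondria (100 µg) were stirred at room temperature with 100 µM compound in Tris/HCl, sucrose, 5 mM MgCl2 and 100 µM diadenosine pentaphosphate, pH 7.4. The reaction was started with 1 mM ADP, 20 mM Pi and 50 mM succinate, stopped after 1 h with EDTA-TCA, and ATP was read by luciferase.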

[4] = target: ATP synthase (Mycobacterium tuberculosis) (UniProt P9WPU9+P9WPU5+P9WPU7+P9WPV5+P9WPS1+P9WPV1+P9WPV7+P9WPV3); experiment: Inhibition of Mycobacterium tuberculosis H37Rv ATP synthase assessed as reduction in total ATP content at 100 uM after 18 hrs by bead-vortexing settling method; format: protein-complex assay
Summary of the method: (§3)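 H37Rv was declumped by bead-vortexing and settling, adjusted to McFarland 1, then diluted 100-fold. Portions of 1 mL in tubes with 0.5 mm glass beads were exposed to compound for 18 h at 37 °C. Samples were heated 8–10 min, chilled on ice, and bead-beater lysed. Cleared lysate ATP was measured by luciferase assay.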

[5] = test system: Mycobacterium tuberculosis; experiment: Bactericidal activity against non-replicating Mycobacterium tuberculosis H37Rv Wayne model under hypoxic/oxygen depleted conditions assessed as log reduction at 100 ug/ml after 4 days by serial dilution assay; format: functional; summary of the method: as §1
[6] = test system: Mycolicibacterium smegmatis; experiment: Inhibition of Mycobacterium smegmatis TMC 607 ATP synthase at 100 uM incubated for 10 mins prior to NADH addition measured after 1 hr by luminescence assay
Summary of the method: (§4)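 Inverted membrane vesicles from M. smegmatis were diluted to 100 µg protein/mL in 50 mM MOPS pH 7.5 with 10 mM MgCl2. Vesicles were preincubated with compound for 10 min at room temperature with stirring, then given 2.5 mM NADH for 1 min. The reaction was started with 1 mM ADP plus 10 mM potassium phosphate and run for 1 h. It was quenched with EDTA/TCA, and ATP was read by luciferase luminescence.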

[7] = test system: Mycobacterium tuberculosis; experiment: Antimycobacterial activity against Mycobacterium tuberculosis H37Rv infected in mouse chronic TB model assessed as survival rate at 490 umol/kg administered via esophageal cannula 6 times a week for 4 weeks relative to untreated control; format: functional; conditions: 672 h
Summary of the method: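 Male Balb/C mice (8–10 weeks, 18–20 g), ten per group, were infected intravenously with 5 × 10^6 CFU H37Rv in 0.2 mL. Dosing by gavage began on day 1, six times weekly for 4 weeks, with the last dose on day 28. Survival was followed to day 30. Survivors were sacrificed on day 30, and lung and spleen homogenates were plated on 7H10/OADC at 37 °C for 4–6 weeks. Results were compared with an untreated infected group.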

[8] = test system: Mycobacterium tuberculosis; experiment: Antimycobacterial activity against Mycobacterium tuberculosis H37Rv after 4 weeks by agar dilution assay; format: functional; conditions: for MIC: Mycobacterium tuberculosis, H37Rv, 672 h, read-out: MIC100
Summary of the method: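 Agar dilution method. DMSO stocks (5 mg/mL) were serially diluted in DMSO, and 0.1 mL of each was mixed into 1.9 mL Middlebrook 7H10 agar with OADC and set as slants. Each tube received about 10^5 bacilli from a 3-week Lowenstein–Jensen culture suspended in saline with 0.05% Tween-80. Tubes were incubated at 37 °C for 4 weeks. MIC was the lowest concentration with no visible growth.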

[9] = test system: Candida parapsilosis; experiment: Antifungal activity against Candida parapsilosis ATCC 22019 at 50 ug/ml; format: functional, organism-based
[10] = test system: Mycobacterium tuberculosis; experiment: Bactericidal activity against non-replicating Mycobacterium tuberculosis H37Rv Wayne model under hypoxic/oxygen depleted conditions assessed as log reduction at 10 ug/ml after 4 days by serial dilution assay; format: functional; summary of the method: as §1
[11] = Inhibition of Swiss mouse liver ATP synthase after 1 hr; summary of the method: as §2
[12] = test system: Mycobacterium tuberculosis H37Rv; experiment: Inhibition of Mycobacterium tuberculosis H37Rv ATP synthase assessed as reduction in total ATP content at 50 ug/ml after 18 hrs by bead-vortexing settling method; summary of the method: as §3
[13] = Cytotoxicity against mouse bone marrow macrophages […]; format: cell-based; conditions: macrophage
[14] = test system: Mycobacterium tuberculosis H37Rv; experiment: Inhibition of Mycobacterium tuberculosis H37Rv ATP synthase assessed as reduction in total ATP content at 12.5 ug/ml after 18 hrs by bead-vortexing settling method; summary of the method: as §3
[15] = Cytotoxicity against African green monkey Vero cells after 72 hrs yb resazurin assay; format: cell-based; conditions: chlorocebus sabaeus
Summary of the method: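 Vero cells were seeded overnight in RPMI with 10% heat-inactivated FBS at 37 °C, 5% CO2. Cells were exposed in triplicate to concentrations from 100 to 1.56 µg/mL for 72 h. Resazurin (0.1%) was then added for 4–5 h, and fluorescence was read at ex 530/em 590 nm. CC50 was derived from the fluorescence plot.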

[16] = test system: Escherichia coli; experiment: Antibacterial activity against Escherichia coli ATCC 9637 at 50 ug/ml; format: functional, organism-based
[17] = test system: Trichophyton mentagrophytes; experiment: Antifungal activity against Trichophyton mentagrophytes at 50 ug/ml; format: functional, organism-based
[18] = Selectivity ratio of IC50 for Mycobacterium smegmatis TMC 607 ATP synthase to IC50 for Swiss mouse liver ATP synthase
[19] = test system: Candida albicans; experiment: Antifungal activity against Candida albicans at 50 ug/ml; format: functional, organism-based
[20] = Selectivity index, ratio of CC50 for African green monkey Vero cells to MIC100 for Mycobacterium tuberculosis H37Rv; format: toxicity, cell-based; conditions: read-out: Selectivity Index
Summary of the method: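 Selectivity index is CC50 from the Vero resazurin assay divided by the agar-dilution MIC against H37Rv.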

[21] = test system: Aspergillus fumigatus; experiment: Antifungal activity against Aspergillus fumigatus at 50 ug/ml; format: functional, organism-based
[22] = test system: Cryptococcus neoformans; experiment: Antifungal activity against Cryptococcus neoformans at 50 ug/ml; format: functional, organism-based
[23] = test system: Pseudomonas aeruginosa; experiment: Antibacterial activity against Pseudomonas aeruginosa ATCC BAA-427 at 50 ug/ml; format: functional, organism-based
[24] = test system: Sporothrix schenckii; experiment: Antifungal activity against Sporothrix schenckii at 50 ug/ml; format: functional, organism-based
[25] = test system: Staphylococcus aureus; experiment: Antibacterial activity against Staphylococcus aureus ATCC 25923 at 50 ug/ml; format: functional, organism-based
[26] = test system: Klebsiella pneumoniae; experiment: Antibacterial activity against Klebsiella pneumoniae ATCC 27736 at 50 ug/ml; format: functional, organism-based
[27] = test system: Mycobacterium tuberculosis; experiment: Bactericidal activity against non-replicating Mycobacterium tuberculosis H37Rv Wayne model under hypoxic/oxygen depleted conditions assessed as log reduction at 50 ug/ml after 4 days by serial dilution assay; format: functional; summary of the method: as §1
[28] = test system: Mycobacterium tuberculosis H37Rv; experiment: Inhibition of Mycobacterium tuberculosis H37Rv ATP synthase assessed as reduction in total ATP content at 0.5 ug/ml after 18 hrs by bead-vortexing settling method; summary of the method: as §3
[29] = test system: Mycobacterium tuberculosis; experiment: Bactericidal activity against non-replicating Mycobacterium tuberculosis H37Rv Wayne model under hypoxic/oxygen depleted conditions assessed as log reduction at 5 ug/ml after 4 days by serial dilution assay; format: functional; summary of the method: as §1
[30] = test system: Mycolicibacterium smegmatis; experiment: Inhibition of Mycobacterium smegmatis TMC 607 ATP synthase at 0.3 uM incubated for 10 mins prior to NADH addition measured after 1 hr by luminescence assay; summary of the method: as §4

CCN(CC)Cc1cc(N(c2cc(C)nc3cc(Cl)ccc23)S(=O)(=O)[C@@]23CCC(CC2=O)C3(C)C)ccc1O
pIC50 [1]: 5.47

C(=NC1CCCCC1)=NC1CCCCC1 [DICYCLOHEXYLCARBODIIMIDE]
MIC100 [2]: inactive
inhibition [3]: 83%
inhibition [4]: 30%
log10CFU/ml [5]: 4.68
inhibition [6]: 99.5%

CCN(CC)Cc1cc(N(c2cc(C)nc3cc(Cl)ccc23)S(=O)(=O)c2cccs2)ccc1O
pIC50 [1]: 5.80

CCN(CC)Cc1cc(N(c2cc(C)nc3cc(Cl)ccc23)S(=O)(=O)c2ccc(Cl)c(Cl)c2)ccc1O
pIC50 [1]: 5.90

CC[C@@H](CO)NCCN[C@@H](CC)CO [ETHAMBUTOL]
survival at 490 µmol/kg [7]: 90%

CCN(CC)Cc1cc(N(c2cc(C)nc3cc(Cl)ccc23)S(=O)(=O)c2ccc3ccccc3c2)ccc1O
MIC [8]: > 25 µg/mL
pIC50 [1]: 6.04

CCN(CC)Cc1cc(N(c2cc(C)nc3cc(Cl)ccc23)S(=O)(=O)c2cccc3ccccc23)ccc1O
MIC [8]: 12.5 µg/mL (≈ 22.3 µM)
pIC50 [1]: 6.00

CCN(CC)Cc1cc(N(c2cc(C)nc3cc(Cl)ccc23)S(=O)(=O)c2ccc(C#N)cc2)ccc1O
MIC [8]: > 12.5 µg/mL
pIC50 [1]: 6.13

CCN(CC)Cc1cc(N(c2cc(C)nc3cc(Cl)ccc23)S(=O)(=O)c2ccc(Cl)cc2Cl)ccc1O
MIC100 [8]: 3.12 µg/mL (≈ 5.39 µM)
Activity [9]: inactive
log10CFU/ml [10]: 0.79
pIC50 [11]: < 4.00
MIC100 [2]: 3.12 µg/mL (≈ 5.39 µM)
pIC50 [1]: 6.20
inhibition [12]: 26%
Activity [13]: Non-toxic
inhibition [14]: 54%
CC50 at 72 h [15]: > 300 µg/mL
Activity [16]: inactive
Activity [17]: inactive
Ratio IC50 [18]: > 155
Activity [19]: inactive
selectivity ratio [20]: > 48
Activity [21]: inactive
Activity [22]: inactive
Activity [23]: inactive
Activity [24]: inactive
log10CFU/ml [5]: 1.64
Activity [25]: inactive
Activity [26]: inactive

CCN(CC)Cc1cc(N(c2cc(C)nc3cc(Cl)ccc23)S(=O)(=O)c2c(C)cc(C)cc2C)ccc1O
pIC50 [1]: 5.98

CCN(CC)Cc1cc(N(c2cc(C)nc3cc(Cl)ccc23)S(=O)(=O)c2cc(C)cc(C)c2)ccc1O
pIC50 [1]: 5.74

CCN(CC)Cc1cc(N(c2cc(C)nc3cc(Cl)ccc23)S(=O)(=O)c2cc(Cl)ccc2Cl)ccc1O
pIC50 [1]: 5.87

CCN(CC)Cc1cc(N(c2cc(C)nc3cc(Cl)ccc23)S(=O)(=O)c2ccc(Cl)s2)ccc1O
MIC100 [8]: 6.25 µg/mL (≈ 11.4 µM)
pIC50 [1]: 6.44

Cc1ncc([N+](=O)[O-])n1CCO [METRONIDAZOLE]
log10CFU/ml [27]: 1.16
MIC100 [2]: inactive
IC50 [1]: Not Active

CO[C@H]1/C=C/O[C@@]2(C)Oc3c(C)c(O)c4c(O)c(c(/C=N/N5CCN(C)CC5)c(O)c4c3C2=O)NC(=O)/C(C)=C\C=C\[C@H](C)[C@H](O)[C@@H](C)[C@@H](O)[C@@H](C)[C@H](OC(C)=O)[C@@H]1C
inhibition [28]: 69.6%

CCN(CC)Cc1cc(N(c2cc(C)nc3cc(Cl)ccc23)S(=O)(=O)c2cccc3cccnc23)ccc1O
pIC50 [1]: 5.73

NNC(=O)c1ccncc1 [ISONIAZID]
MIC [8]: 0.1 µg/mL (≈ 0.729 µM)
log10CFU/ml [29]: 0.21
MIC ([2]; Mycobacterium tuberculosis, H37Rv, 96 h, read-out: MIC100): ≤ 0.12 µg/mL
IC50 [1]: Not Active
inhibition [28]: 78.5%
inhibition [30]: 0%

CCN(CC)Cc1cc(N(c2cc(C)nc3cc(Cl)ccc23)S(=O)(=O)c2ccc([N+](=O)[O-])cc2)ccc1O
MIC100 [8]: 6.25 µg/mL (≈ 11.3 µM)
pIC50 [1]: 6.41
CC50 at 72 h [15]: 55 µg/mL (≈ 99.1 µM)
selectivity ratio [20]: 18

CCN(CC)Cc1cc(N(c2cc(C)nc3cc(Cl)ccc23)S(=O)(=O)c2ccc(Cl)cc2)ccc1O
MIC100 [8]: 6.25 µg/mL (≈ 11.5 µM)
pIC50 [1]: 6.28
Activity [13]: Non-toxic
CC50 at 72 h [15]: > 300 µg/mL
selectivity ratio [20]: > 48

CCN(CC)Cc1cc(Nc2cc(C)nc3cc(Cl)ccc23)ccc1O
MIC [8]: > 50 µg/mL
pIC50 [1]: 5.26

CCN(CC)Cc1cc(N(c2cc(C)nc3cc(Cl)ccc23)S(=O)(=O)c2cccc(C(F)(F)F)c2)ccc1O
pIC50 [1]: 5.87

CCN(CC)Cc1cc(N(c2cc(C)nc3cc(Cl)ccc23)S(=O)(=O)c2c(C(C)C)cc(C(C)C)cc2C(C)C)ccc1O
pIC50 [1]: 5.48
